From ChEMBL document CHEMBL1140328, “Synthesis and mechanism of action studies of a series of norindenoisoquinoline topoisomerase I poisons reveal an inhibitor with a flipped orientation in the ternary DNA-enzyme-inhibitor complex as determined by X-ray crystallographic analysis” (2005) come the findings set out here.

SMILES strings stand for the structures.

The target of assay [1] is T1, DNA topoisomerase 1 (Homo sapiens) (UniProt P11387).
T1 sequence (whole entry): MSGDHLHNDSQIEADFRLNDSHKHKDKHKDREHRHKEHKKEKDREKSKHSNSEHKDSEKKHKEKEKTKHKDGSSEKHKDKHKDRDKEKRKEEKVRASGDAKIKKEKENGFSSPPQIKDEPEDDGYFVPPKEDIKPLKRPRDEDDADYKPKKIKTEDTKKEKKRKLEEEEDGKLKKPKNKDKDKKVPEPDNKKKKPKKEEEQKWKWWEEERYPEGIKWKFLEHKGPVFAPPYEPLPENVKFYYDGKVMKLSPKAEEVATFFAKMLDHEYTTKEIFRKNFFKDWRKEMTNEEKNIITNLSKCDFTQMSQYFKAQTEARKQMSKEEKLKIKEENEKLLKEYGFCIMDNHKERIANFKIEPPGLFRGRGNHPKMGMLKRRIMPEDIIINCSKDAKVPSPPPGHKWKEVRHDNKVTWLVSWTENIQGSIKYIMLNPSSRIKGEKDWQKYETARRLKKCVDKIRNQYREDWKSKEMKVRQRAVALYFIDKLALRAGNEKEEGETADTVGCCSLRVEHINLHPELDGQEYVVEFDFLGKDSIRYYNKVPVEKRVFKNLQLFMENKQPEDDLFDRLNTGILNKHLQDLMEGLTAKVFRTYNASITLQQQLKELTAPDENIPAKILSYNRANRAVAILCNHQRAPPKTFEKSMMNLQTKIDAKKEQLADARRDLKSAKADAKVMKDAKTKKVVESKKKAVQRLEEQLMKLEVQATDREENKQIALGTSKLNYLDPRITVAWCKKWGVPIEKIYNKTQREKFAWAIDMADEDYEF
The experiment in a line: Topoisomerase-I mediated DNA Cleavage activity at 30 degree C for 30 min relative to NSC 314622; Range = 25-75%.

Assay [2] in a line: Concentration required to inhibit the growth of human Renal SN12C cells. The assay is classed as functional. The procedure, abridged: (§1)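 NCI screen of about 55 human cancer cell lines; GI50 per cell line over a test range of 10⁻⁸ to 10⁻⁴ M. Mean graph midpoint is the average GI50 across all lines tested, with values outside the range set to 10⁻⁸ or 10⁻⁴ M.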
Assay [3] is described as follows: Concentration required to inhibit the growth of human CNSSF-539 cells. The assay is classed as functional. The procedure, abridged: as §1
Assay [4] is described as follows: Concentration required to inhibit the growth of human Melanoma UACC-62 cells. The assay is classed as functional. The method, boiled down:
as §1

Assay [5] is described as follows: Concentration required to inhibit the growth of human Colon […] cells. The format is functional. The procedure, abridged: as §1
A short description of assay [6]: Concentration required to inhibit the growth of human Prostate DU-145 cells. The assay is classed as functional. The method, boiled down:
as §1

Assay [7] in a line: Concentration required to inhibit the growth of human Breast MDA-MB-435 cells. The format is functional. The method, boiled down: as §1
A short description of assay [8]: Concentration required to inhibit the growth of human Ovarian OVCAR cells. The format is functional. The method, boiled down:
as §1

A short description of assay [9]: Concentration required to inhibit the growth of human Lung HOP-62 cells. The assay is classed as functional. The procedure, abridged:
as §1

Assay [10] is described as follows: Concentration required to inhibit the growth of human ProstateDU-145 cells. The assay is classed as functional. The following applies: DU-145. The method, boiled down: as §1
In assay [11] the target is T1, DNA topoisomerase 1 (Homo sapiens). The experiment in a line: Topoisomerase-I mediated DNA Cleavage activity at 30 degree C for 30 min relative to NSC 314622; Range = 75-175%.
A short description of assay [12]: Concentration required to inhibit the growth of human OvarianOVCAR cells. The format is functional. The method, boiled down:
as §1

The nature of assay [13]: Concentration required to inhibit the growth of human LungHOP-62 cells. The format is functional. The procedure, abridged: (§2)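 Assayed in the National Cancer Institute screen, a panel of approximately 55 human cancer cell lines. Compounds were tested over a concentration range of 10⁻⁸ to 10⁻⁴ molar, and growth inhibition was expressed as GI₅₀ for each cell line.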
Assay [14] can be described thus: Concentration required to inhibit the growth of human ColonHCT-11 cells. The format is functional. The procedure, abridged: as §2
The nature of assay [15]: Concentration required to inhibit the growth of human prostate DU-145 cells. The assay is classed as functional. The method, boiled down:
as §1

What is called GI50 is the concentration giving 50% growth inhibition. Low values mean greater sensitivity of the cells, high ones lower sensitivity of the cells. `COc1cc2c(cc1OC)-c1ncc3cc(OC)c(OC)cc3c1C2` yielded a Cleavage in assay [1] of 75%. Also, the GI50 in [2], in assay [3], in assay [4], in assay [5], in assay [6] and in [7] was over 50 µM throughout. In addition, in [8], the 50% growth inhibitory concentration (GI50) was over 50 µM.
With `COc1cc2cnc3c(c2c(OC)c1OC)Cc1cc2c(cc1-3)OCO2`, the Cleavage in assay [1] is 75%. In addition, the 50% growth inhibitory concentration (GI50) in assay [2] was found to be 0.602 µM; in assay [3] it was 0.869 µM; in assay [4] it was 0.439 µM; in assay [5], 0.0694 µM; in [9], 0.234 µM; in [7] it was 0.178 µM. For the same compound, the GI50 in [8] is 0.403 µM; in assay [10], over 100 µM.
`c1c2c(cc3c1OCO3)-c1ncc3cc4c(cc3c1C2)OCO4`: the Cleavage in [1] came out at 75%. The GI50 in assay [2] was 0.0414 µM; in assay [3] it was 0.598 µM; in assay [4], 0.19 µM; in assay [5], 0.283 µM; in assay [9] it was 0.227 µM; in assay [7] it was under 0.01 µM. In addition, the GI50 in assay [8] is 0.0232 µM.
With `COc1cc2c(c(OC)c1OC)-c1ncc3cc4c(cc3c1C2)OCO4`, the 50% growth inhibitory concentration (GI50) is 13.4 µM in assay [2]; 19.3 µM in assay [4]; 18.8 µM in [5]; 23.2 µM in assay [6]; 21.7 µM in assay [9]; 13.2 µM in [7]. This compound showed a 50% growth inhibitory concentration (GI50) in assay [8] of 15.5 µM.
Take `COc1cc2cnc3c(c2cc1OC)Cc1cc2c(cc1-3)OCO2`: the concentration for 50% growth inhibition (GI50) was over 100 µM in assay [2]; under 0.01 µM in assay [3]; under 0.01 µM in assay [4]; over 100 µM in [5]; 0.0281 µM in assay [6]; 0.0721 µM in assay [9]. For the same compound, the GI50 in [7] is under 0.01 µM. Also, the Cleavage in assay [11] worked out at 175%.
Turning to `COc1cc2c3c(n(C)c(=O)c2cc1OC)-c1cc2c(cc1C3=O)OCO2`, the Cleavage in [1] was 75%. For the same compound, the GI50 stood at 68 µM in assay [2]; 4.2 µM in assay [4]; 35 µM in [5]; 37 µM in assay [6]; 1.3 µM in [9]; 96 µM in assay [7]. Further, in assay [8], it took 73 µM to inhibit growth by half (GI50).
For the compound `COc1cc2c(c(OC)c1OC)-c1ncc3cc(OC)c(OC)c(OC)c3c1C2`, the concentration for 50% growth inhibition (GI50) in assay [2] came to 17.6 µM; in [4], 17.4 µM; in assay [5], 33.5 µM; in assay [6], 26.6 µM; in [9], 35.4 µM; in assay [7], 20.8 µM. Besides, in [12], it took 19.1 µM to inhibit growth by half (GI50).
Take `CC[C@@]1(O)C(=O)OCc2c1cc1n(c2=O)Cc2cc3ccccc3nc2-1` [CAMPTOTHECIN]: the concentration for 50% growth inhibition (GI50) worked out at 0.01 µM in assay [13], 0.03 µM in [14], 0.01 µM in assay [3] and 0.22 µM in [12].
In assay [1], `COc1cc2c3c(ncc2c(OC)c1OC)-c1cc2c(cc1C3)OCO2` had a Cleavage of 75%. Also, the GI50 in assay [5] is 22.1 µM; in [7], over 100 µM; in assay [15], 26.9 µM.
Turning to `COc1cc2c(cc1OC)-c1ncc3c(OC)ccc(OC)c3c1C2`, the 50% growth inhibitory concentration (GI50) in assay [2] amounted to 14.8 µM; in assay [3] it was 14 µM; in assay [4], 18 µM; in assay [5], 17.8 µM; in assay [6], 28.1 µM; in [9], 21.4 µM. Further, the 50% growth inhibitory concentration (GI50) in assay [7] came out at 23.4 µM; in assay [8], 15.4 µM.
On to `COc1cc2c(cc1OC)-c1ncc3cc4c(cc3c1C2)OCO4`, for which the GI50 in [2] is over 100 µM; in [3], 23.4 µM; in [4], over 100 µM; in assay [5], 11.1 µM; in assay [6], 25.3 µM; in assay [7], 63.4 µM. This compound also returned a GI50 in assay [8] of 61.2 µM. In assay [11], this compound registered a Cleavage of 175%.
For `COc1cc2c(cc1OC)-c1ncc3c(OC)c(OC)c(OC)cc3c1C2`, in [1], the Cleavage was 75%. Besides, the GI50 in [4] came out at 3.84 µM; in assay [5], 8.81 µM; in assay [9] it was 16 µM; in assay [8], 0.529 µM.
`COc1ccc(OC)c2c3c(ncc12)-c1cc2c(cc1C3)OCO2` displayed a Cleavage in [1] of 75%. Further, the GI50 in [2] was over 100 µM; in assay [4] it was over 100 µM; in [5] it was 0.249 µM; in assay [6] it was 48.4 µM; in assay [9], under 0.01 µM; in assay [7] it was over 100 µM. Further, halving of growth in assay [8] (GI50) required 26.9 µM.
In turn, `COc1cc2c(c(OC)c1OC)-c1ncc3c(OC)c(OC)c(OC)cc3c1C2` returned a Cleavage in assay [1] of 75%. The concentration for 50% growth inhibition (GI50) was determined as 20.3 µM in [2]; 21.1 µM in [4]; 27.8 µM in assay [5]; 29.6 µM in assay [6]; 28.5 µM in [9]; 23 µM in assay [7]. Further, the 50% growth inhibitory concentration (GI50) in [8] was 21.5 µM.
As to `COc1cc2c(cc1OC)-c1ncc3cc(OC)c(OC)c(OC)c3c1C2`, the GI50 in assay [2] was found to be 14.4 µM; in assay [3], 14 µM; in assay [4] it was 7.42 µM; in assay [5] it was 31.8 µM; in [6], 21.7 µM; in [9], 34.8 µM. Moreover, the concentration for 50% growth inhibition (GI50) came to 16.2 µM in [7] and 15.9 µM in assay [8].
